Measured values taken from ChEMBL document CHEMBL4368884, “Structure-activity relationship of the cinnamamide family of antibiotic potentiators for methicillin-resistant Staphylococcus aureus (MRSA)” (Medchemcomm, 2018).

Assays:
[1] = tested on: Staphylococcus aureus; experiment: Growth inhibition of Staphylococcus aureus MRSA252; type: organism-based; conditions: in vitro
Method in brief: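 Compound alone was two-fold serially diluted in cation-adjusted Mueller-Hinton II broth containing 2.4% DMSO. Bacteria were inoculated at 5 × 10⁵ CFU mL⁻¹ and incubated at 36 °C for 16–20 h. The MIC was read in triplicate.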

[2] = tested on: Staphylococcus aureus; experiment: Potentiation of oxacillin-induced antibacterial activity against Staphylococcus aureus MRSA252 assessed as oxacillin MIC at 20 uM (reference value: 256 ug/ml); type: functional
[3] = tested on: Staphylococcus aureus; experiment: Potentiation of oxacillin-induced antibacterial activity against methicillin/oxacillin/tetracycline-resistant Staphylococcus aureus NRS100 assessed as oxacillin MIC at 20 uM; type: functional
Method in brief: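 Oxacillin MIC measured with the synthetic potentiator held at a fixed 20 μM. Two-fold serial dilution in cation-adjusted Mueller-Hinton II broth containing 2.4% DMSO. Inoculum 5 × 10⁵ CFU mL⁻¹, incubated at 36 °C for 16–20 h. Run in triplicate.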

[4] = tested on: Staphylococcus aureus; experiment: Potentiation of oxacillin-induced antibacterial activity against Staphylococcus aureus NRS386 assessed as oxacillin MIC at 20 uM; type: functional; conditions: USA700 NRS386
[5] = tested on: Staphylococcus aureus; experiment: Potentiation of oxacillin-induced antibacterial activity against Staphylococcus aureus NRS70 assessed as oxacillin MIC at 20 uM; type: functional
[6] = tested on: Staphylococcus aureus; experiment: Potentiation of oxacillin-induced antibacterial activity against Staphylococcus aureus MRSA252 assessed as fold reduction in oxacillin MIC at 20 uM relative to oxacillin alone; type: functional

| MIC [2] | Structure (SMILES) | growth inhibition (GI) [1] | MIC [3] | MIC [4] | MIC [5] | fold change (FC) [6] |
| --- | --- | --- | --- | --- | --- | --- |
| 128 µg/mL | COc1ccc(S(=O)(=O)N(CCO)c2ccccc2CN(C)C/C=C/c2ccc(Cl)cc2)cc1 | Non-Toxic |  |  |  |  |
| 32 µg/mL | Cc1ccc(S(=O)(=O)N(CCO)c2ccccc2CN(C)C/C=C/c2ccc(Cl)cc2)cc1 | Non-Toxic |  |  |  |  |
| 128 µg/mL | Cc1ccc(S(=O)(=O)N(CCO)c2ccccc2CN(C/C=C/c2ccc(Cl)cc2)CC(C)C)cc1 | Non-Toxic |  |  |  |  |
| 32 µg/mL | CN(C/C=C/c1ccccc1)Cc1ccccc1N(CCO)S(=O)(=O)c1ccc(C(F)(F)F)cc1 | Non-Toxic |  |  |  |  |
| ≥ 256 µg/mL | CC(=O)Nc1ccc(S(=O)(=O)N(CCO)c2ccccc2CN(C)C/C=C/c2ccc(Cl)cc2)cc1 | Non-Toxic |  |  |  |  |
| 64 µg/mL | CN(C/C=C/c1ccc(Cl)cc1)Cc1ccccc1N(CCO)S(=O)(=O)c1ccc(C(F)(F)F)cc1 | Non-Toxic |  |  |  |  |
| 32 µg/mL | Cc1ccc(S(=O)(=O)N(CCO)c2ccccc2CN(C)C/C=C/c2ccc(Cl)c(Cl)c2)cc1 | Non-Toxic |  |  |  |  |
| ≥ 256 µg/mL | Cc1ccc(S(=O)(=O)N(CCO)c2ccccc2CN(C)C/C=C/c2ccccc2)cc1 | Non-Toxic |  |  |  |  |
| ≥ 256 µg/mL | COc1ccc(/C=C/C(=O)N(C)Cc2ccccc2N(CCO)S(=O)(=O)c2ccc(C)cc2)cc1 | Non-Toxic |  |  |  |  |
| ≥ 256 µg/mL | COc1ccc(S(=O)(=O)N(CCO)c2ccccc2CN(C)C/C=C/c2ccccc2)cc1 | Non-Toxic |  |  |  |  |
| ≥ 256 µg/mL | Cc1ccc(S(=O)(=O)N(CCO)c2ccccc2CN(C)C(=O)c2ccc(Cl)cc2)cc1 | Non-Toxic |  |  |  |  |
| 128 µg/mL | COc1ccc(S(=O)(=O)N(CCO)c2ccccc2CN(C/C=C/c2ccc(Cl)cc2)CC(C)C)cc1 | Non-Toxic |  |  |  |  |
| ≥ 256 µg/mL | C=CCN(C)Cc1ccccc1N(CCO)S(=O)(=O)c1ccc(Cl)cc1 | Non-Toxic |  |  |  |  |
| 16 µg/mL | CN(C/C=C/c1ccc(Cl)cc1)Cc1ccccc1N(CCO)S(=O)(=O)c1ccc(Cl)cc1 | Non-Toxic |  |  |  |  |
| ≥ 256 µg/mL | CN(C/C=C/c1ccc(Cl)cc1)Cc1ccccc1N(CCO)S(=O)(=O)Cc1ccccc1 | Non-Toxic |  |  |  |  |
| ≥ 256 µg/mL | Cc1ccc(S(=O)(=O)N(CCO)c2ccccc2CN(C)C(=O)COc2ccc(Cl)cc2)cc1 | Non-Toxic |  |  |  |  |
| ≥ 256 µg/mL | Cc1ccc(S(=O)(=O)N(CCO)c2ccccc2C(=O)N(C)C/C=C/c2ccc(Cl)cc2)cc1 | Non-Toxic |  |  |  |  |

Continued, compound first:

| Structure (SMILES) | MIC [2] | growth inhibition (GI) [1] | MIC [3] | MIC [4] | MIC [5] | fold change (FC) [6] |
| --- | --- | --- | --- | --- | --- | --- |
| Cc1ccc(S(=O)(=O)N(CCO)c2ccccc2CN(C)C(=O)/C=C/c2ccco2)cc1 | ≥ 256 µg/mL | Non-Toxic |  |  |  |  |
| Cc1ccc(S(=O)(=O)N(CCO)c2ccccc2CN(C)C(=O)/C=C/c2ccc(C(F)(F)F)cc2)cc1 | 2 µg/mL | Non-Toxic | 4 µg/mL | 4 µg/mL | 16 µg/mL | 128 |
| CN(Cc1ccccc1)Cc1ccccc1N(CCO)S(=O)(=O)c1ccc(C(F)(F)F)cc1 | ≥ 256 µg/mL | Non-Toxic |  |  |  |  |
| CCc1ccc(S(=O)(=O)N(CCO)c2ccccc2CN(C)C(=O)/C=C/c2ccc(C(F)(F)F)cc2)cc1 | 4 µg/mL | Non-Toxic | 16 µg/mL | 8 µg/mL | 16 µg/mL | 64 |
| CN(Cc1ccccc1N(CCO)S(=O)(=O)c1ccsc1)C(=O)/C=C/c1ccc(Cl)cc1 | ≥ 256 µg/mL | Non-Toxic |  |  |  |  |
| CN(Cc1ccccc1N(CCO)S(=O)(=O)c1ccc([N+](=O)[O-])cc1)C(=O)/C=C/c1ccc(C(F)(F)F)cc1 | ≥ 256 µg/mL | Non-Toxic |  |  |  |  |
| Cc1ccc(S(=O)(=O)N(CCO)c2ccccc2CN(C(=O)/C=C/c2ccc(C(F)(F)F)cc2)C(C)C)cc1 | ≥ 256 µg/mL | Non-Toxic |  |  |  |  |
| Cc1ccc(S(=O)(=O)N(CCO)c2ccccc2CN(C)C(=O)/C=C/c2ccc(Br)s2)cc1 | ≥ 256 µg/mL | Non-Toxic |  |  |  |  |
| CN(Cc1ccccc1N(CCO)S(=O)(=O)c1ccc(C#N)cc1)C(=O)/C=C/c1ccc(C(F)(F)F)cc1 | 32 µg/mL | Non-Toxic |  |  |  |  |
| CN(Cc1ccccc1NS(=O)(=O)c1ccc(F)cc1)C(=O)/C=C/c1ccc(C(F)(F)F)cc1 | ≥ 256 µg/mL | Non-Toxic |  |  |  |  |
| C=CCN(Cc1ccccc1N(CCO)S(=O)(=O)c1ccc(OC)cc1)C(C)C | ≥ 256 µg/mL | Non-Toxic |  |  |  |  |
| CC(C)c1ccc(S(=O)(=O)N(CCO)c2ccccc2CN(C)C(=O)/C=C/c2ccc(C(F)(F)F)cc2)cc1 | 32 µg/mL | Non-Toxic |  |  |  |  |
| Cc1ccc(S(=O)(=O)N(CCO)c2ccccc2CN(C)C(=O)/C=C/c2ccc(Cl)cc2Cl)cc1 | ≥ 256 µg/mL | Non-Toxic |  |  |  |  |
| CC(=O)Nc1ccc(/C=C/C(=O)N(C)Cc2ccccc2N(CCO)S(=O)(=O)c2ccc(C)cc2)cc1 | ≥ 256 µg/mL | Non-Toxic |  |  |  |  |
| Cc1ccc(S(=O)(=O)N(CCO)c2ccccc2CN(C(=O)/C=C/c2ccc(C(F)(F)F)cc2)C2CC2)cc1 | ≥ 256 µg/mL | Non-Toxic |  |  |  |  |
| Cc1ccc(S(=O)(=O)N(CCO)c2ccccc2CN(C)C(=O)CCc2ccc(Cl)cc2)cc1 | ≥ 256 µg/mL | Non-Toxic |  |  |  |  |
| CN(Cc1ccccc1N(CCO)S(=O)(=O)c1ccc(OC(F)(F)F)cc1)C(=O)/C=C/c1ccc(C(F)(F)F)cc1 | 32 µg/mL | Non-Toxic |  |  |  |  |

| Structure (SMILES) | MIC [2] | growth inhibition (GI) [1] | MIC [3] | MIC [4] | MIC [5] | fold change (FC) [6] |
| --- | --- | --- | --- | --- | --- | --- |
| Cc1ccc(S(=O)(=O)N(CCO)c2ccccc2CN(C)C(=O)/C=C/c2ccc(F)cc2)cc1 | ≥ 256 µg/mL | Non-Toxic |  |  |  |  |
| Cc1ccc(S(=O)(=O)N(CCO)c2ccccc2CN(C)C(=O)c2ccc3cc(Br)ccc3c2)cc1 | ≥ 256 µg/mL | Non-Toxic |  |  |  |  |
| CN(Cc1ccccc1N(CCO)S(=O)(=O)c1ccc2c(c1)OCCO2)C(=O)/C=C/c1ccc(C(F)(F)F)cc1 | 64 µg/mL | Non-Toxic |  |  |  |  |
| Cc1ccc(S(=O)(=O)N(CCO)c2ccccc2CN(C)C(=O)/C=C/c2ccc(Cl)cc2)cc1 | 2 µg/mL | Non-Toxic | 2 µg/mL | 4 µg/mL | 8 µg/mL | 128 |
| Cc1ccc(S(=O)(=O)N(CCO)c2ccccc2CN(C)C(=O)/C=C/c2ccc(Cl)c(Cl)c2)cc1 | 16 µg/mL | Non-Toxic |  |  |  |  |
| CN(Cc1ccccc1N(CCO)S(=O)(=O)c1ccc(F)cc1)C(=O)/C=C/c1ccc(Cl)cc1 | 4 µg/mL | Non-Toxic | 1 µg/mL | 1 µg/mL | 8 µg/mL | 64 |
| CN(Cc1ccccc1N(CCO)S(=O)(=O)c1ccc(F)cc1)C(=O)/C=C/c1ccc(C(F)(F)F)cc1 | 2 µg/mL | Non-Toxic | 2 µg/mL | 8 µg/mL | 16 µg/mL | 128 |
| CN(Cc1ccccc1N(CCO)S(=O)(=O)c1cccs1)C(=O)/C=C/c1ccc(Cl)cc1 | 256 µg/mL | Non-Toxic |  |  |  |  |
| Cc1ccc(S(=O)(=O)N(CCO)c2ccccc2CN(C)C(=O)/C=C/c2ccc(-c3ccc(Cl)cc3)o2)cc1 | ≥ 256 µg/mL | Non-Toxic |  |  |  |  |
| CCN(Cc1ccccc1N(CCO)S(=O)(=O)c1ccc(C)cc1)C(=O)/C=C/c1ccc(C(F)(F)F)cc1 | ≥ 256 µg/mL | Non-Toxic |  |  |  |  |
| Cc1ccc(S(=O)(=O)N(CCO)c2ccccc2CN(C)C(=O)/C=C/c2cccnc2)cc1 | ≥ 256 µg/mL | Non-Toxic |  |  |  |  |
| Cc1ccc(S(=O)(=O)N(CCO)c2cccc(CN(C)C(=O)/C=C/c3ccc(C(F)(F)F)cc3)c2)cc1 | ≥ 256 µg/mL | Non-Toxic |  |  |  |  |
| Cc1ccc(S(=O)(=O)N(CCO)c2ccccc2CN(C)C(=O)/C=C/c2ccc(C(F)(F)F)cc2)cc1F | 4 µg/mL | Non-Toxic | 2 µg/mL | 8 µg/mL | 16 µg/mL | 64 |
| Cc1ccc(/C=C/C(=O)N(C)Cc2ccccc2N(CCO)S(=O)(=O)c2ccc(C)cc2)cc1 | 64 µg/mL | Non-Toxic |  |  |  |  |
| CN(Cc1ccccc1N(CCO)S(=O)(=O)c1ccccc1)C(=O)/C=C/c1ccc(C(F)(F)F)cc1 | 4 µg/mL | Non-Toxic | 2 µg/mL | 2 µg/mL | 16 µg/mL | 64 |
| Cc1ccc(S(=O)(=O)N(CCO)c2ccccc2CNC(=O)/C=C/c2ccc(C(F)(F)F)cc2)cc1 | ≥ 256 µg/mL | Non-Toxic |  |  |  |  |
| C=CCN(C)Cc1ccccc1N(CCO)S(=O)(=O)c1ccc(C)cc1 | ≥ 256 µg/mL | Non-Toxic |  |  |  |  |
